ChEMBL document CHEMBL1145471, “Small molecule regulators of autophagy identified by an image-based high-throughput screen” (Proc Natl Acad Sci U S A, 2007)

Legend:
Assay type in all cases: functional
H4 [1] = assay: Increase in light chain 3-GFP+ autophagosome vesicle number per cell in human H4 cells at 0.4 uM after 24 hrs by high throughput fluorescence microscopy relative to control
Outline: (§1)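 H4 cells stably expressing LC3-GFP, seeded in 96-well plates and exposed to compound for 24 h; fixed in 4% paraformaldehyde, nuclei stained with 3 μg/ml DAPI. Automated fluorescence microscopy scored number, size and intensity of LC3-GFP spots; values expressed relative to DMSO-treated wells, rapamycin positive control. Triplicate wells, mean ± SD; experiments repeated three times.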

H4 [2] = assay: Increase in light chain 3-GFP+ autophagosome vesicle area per cell in human H4 cells at 0.4 uM after 24 hrs by high throughput fluorescence microscopy relative to control; outline: as §1
H4 [3] = assay: Increase in light chain 3-GFP+ autophagosome vesicle intensity per cell in human H4 cells at 0.4 uM after 24 hrs by high throughput fluorescence microscopy relative to control; outline: as §1
H4 [4] = assay: Induction of light chain 3-GFP level in human H4 cells at 0.4 uM after 24 hrs by high throughput fluorescence microscopy relative to control
Outline: (§2)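 H4 cells stably expressing LC3-GFP, kept in DMEM/10% FBS at 37°C, 5% CO2, were seeded in 96-well plates and exposed to compound for 24 h. Cells were then fixed in 4% paraformaldehyde and stained with 3 μg/ml DAPI. Automated fluorescence microscopy scored the number, size and intensity of LC3-GFP spots. Values are percent of DMSO wells, in triplicate, mean ± SD. Rapamycin served as positive control.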

H4 [5] = assay: Increase in light chain 3-GFP+ autophagosome vesicle number per cell in human H4 cells at 7.6 uM after 24 hrs by high throughput fluorescence microscopy relative to control
Outline: (§3)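 H4 cells stably expressing LC3-GFP were grown in DMEM with 10% FBS and 2 mM L-glutamine at 37°C, 5% CO2. They were exposed to each compound for 24 h, with DMSO as negative and rapamycin as positive control. Cells were then fixed in 4% paraformaldehyde and stained with 3 μg/ml DAPI. High-throughput fluorescence imaging scored LC3-GFP spot number, size and intensity, expressed relative to DMSO. Mean ± SD of triplicates; experiments repeated three times.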

H4 [6] = assay: Increase in light chain 3-GFP+ autophagosome vesicle area per cell in human H4 cells at 7.6 uM after 24 hrs by high throughput fluorescence microscopy relative to control
Outline: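 H4 cells stably expressing LC3-GFP, seeded in 96-well plates and exposed to compound for 24 h; screening concentrations were 3–12 μM, with rapamycin 0.22 μM and bafilomycin A1 0.40 μM. Cells fixed in 4% paraformaldehyde and stained with 3 μg/ml DAPI. Number, size and intensity of LC3-GFP spots measured by high-throughput fluorescence microscopy and expressed as percent of DMSO-treated wells. Rapamycin was the positive control. Triplicate wells, mean ± SD; experiments repeated three times.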

H4 [7] = assay: Increase in light chain 3-GFP+ autophagosome vesicle intensity per cell in human H4 cells at 7.6 uM after 24 hrs by high throughput fluorescence microscopy relative to control; outline: as §3
H4 [8] = assay: Induction of light chain 3-GFP level in human H4 cells at 7.6 uM after 24 hrs by high throughput fluorescence microscopy relative to control
Outline: (§4)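 H4 cells stably expressing LC3-GFP, grown in DMEM with 10% FBS, penicillin/streptomycin and 2 mM L-glutamine at 37°C, 5% CO2. Cells were seeded in 96-well plates and exposed to library compounds at 3–12 μM for 24 h, then fixed in 4% paraformaldehyde and stained with 3 μg/ml DAPI. LC3-GFP spot number, size and intensity were measured by high-throughput fluorescence microscopy and expressed relative to DMSO. Triplicates, mean ± SD.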

H4 [9] = assay: Increase in light chain 3-GFP+ autophagosome vesicle number per cell in human H4 cells at 12.7 uM after 24 hrs by high throughput fluorescence microscopy relative to control; outline: as §3
H4 [10] = assay: Increase in light chain 3-GFP+ autophagosome vesicle area per cell in human H4 cells at 12.7 uM after 24 hrs by high throughput fluorescence microscopy relative to control
H4 [11] = assay: Increase in light chain 3-GFP+ autophagosome vesicle intensity per cell in human H4 cells at 12.7 uM after 24 hrs by high throughput fluorescence microscopy relative to control
H4 [12] = assay: Induction of light chain 3-GFP level in human H4 cells at 12.7 uM after 24 hrs by high throughput fluorescence microscopy relative to control; outline: as §4
H4 [13] = assay: Increase in light chain 3-GFP+ autophagosome vesicle number per cell in human H4 cells at 3.8 uM after 24 hrs by high throughput fluorescence microscopy relative to control; outline: as §1
H4 [14] = assay: Increase in light chain 3-GFP+ autophagosome vesicle area per cell in human H4 cells at 3.8 uM after 24 hrs by high throughput fluorescence microscopy relative to control; outline: as §1
H4 [15] = assay: Increase in light chain 3-GFP+ autophagosome vesicle intensity per cell in human H4 cells at 3.8 uM after 24 hrs by high throughput fluorescence microscopy relative to control; outline: as §1
H4 [16] = assay: Induction of light chain 3-GFP level in human H4 cells at 3.8 uM after 24 hrs by high throughput fluorescence microscopy relative to control; outline: as §2
H4 [17] = assay: Increase in light chain 3-GFP+ autophagosome vesicle area per cell in human H4 cells at 11.3 uM after 24 hrs by high throughput fluorescence microscopy relative to control; outline: as §1
H4 [18] = assay: Increase in light chain 3-GFP+ autophagosome vesicle number per cell in human H4 cells at 7.4 uM after 24 hrs by high throughput fluorescence microscopy relative to control; outline: as §2
H4 [19] = assay: Increase in light chain 3-GFP+ autophagosome vesicle intensity per cell in human H4 cells at 11.3 uM after 24 hrs by high throughput fluorescence microscopy relative to control; outline: as §1
H4 [20] = assay: Induction of light chain 3-GFP level in human H4 cells at 7.4 uM after 24 hrs by high throughput fluorescence microscopy relative to control; outline: as §2

Q: Which results are given for `CO/C1=C\C(C)=C\[C@@H](C)[C@@H](O)[C@@H](C)C/C(C)=C/C=C/[C@H](OC)[C@@H]([C@@H](C)[C@@H](O)[C@H](C)[C@@]2(O)C[C@@H](O)[C@H](C)[C@@H](C(C)C)O2)OC1=O` [BAFILOMYCIN A1]?
A: Activity (H4 [1]): 691.15%; Activity (H4 [2]): 1608.62%; Activity (H4 [3]): 4027.54%; Activity (H4 [4]): 71.96%

Q: Which Activity (H4 [5]) does the source give for `Oc1ccc(-c2nc(-c3ccc(F)cc3)c(-c3ccncc3)[nH]2)cc1` [SB-202190] here?
A: The Activity was 151.97%.

Q: And the Activity (H4 [6])?
A: The Activity was 160.87%.

Q: What about the Activity (H4 [7]) of the same compound?
A: Its Activity is 169.71%.

Q: And the Activity (H4 [8])?
A: The Activity was 91.14%.

Q: With `C[C@@]12C(=O)OC(=O)[C@]1(C)[C@H]1CC[C@@H]2O1` [CANTHARIDIN] as the compound, how does the Activity (H4 [9]) read?
A: The Activity was 259.49%.

Q: And the Activity (H4 [10])?
A: The Activity was 332.84%.

Q: And the Activity (H4 [11])?
A: Its Activity is 463.81%.

Q: And the Activity (H4 [12])?
A: Its Activity is 24.47%.

Q: How did the Activity (H4 [13]) turn out when `C/C=C(/C)C(=O)O[C@H]1C(C)=C2[C@H]([C@@H]1OC(=O)CCCCCCC)[C@@](C)(OC(C)=O)C[C@H](OC(=O)CCC)[C@@]1(O)[C@H]2OC(=O)[C@@]1(C)O` [THAPSIGARGIN] was run?
A: Its Activity is 193.06%.

Q: And the Activity (H4 [14])?
A: Its Activity is 199.81%.

Q: And the Activity (H4 [15])?
A: The Activity was 187.15%.

Q: And the Activity (H4 [16])?
A: Its Activity is 63.77%.

Q: For `C[C@@]1(CO)[C@H](O)CC[C@@]2(C)[C@H]1CC[C@H]1C[C@@H]3C[C@@]12CC[C@]3(O)CO` [APHIDICOLIN], which Activity (H4 [17]) is on record?
A: The Activity was 275.5%.

Q: What about the Activity (H4 [18]) of the same compound?
A: The Activity was 216.53%.

Q: And the Activity (H4 [19])?
A: The Activity was 350.13%.

Q: What about the Activity (H4 [20]) of the same compound?
A: The Activity was 73.06%.
